Measured values: ChEMBL document CHEMBL5338787, “Discovery of Novel Bruton's Tyrosine Kinase PROTACs with Enhanced Selectivity and Cellular Efficacy” (J Med Chem, 2023)
The source made the active and inactive calls. The rule behind the calls is not given here.

How the values were obtained:
[1] = molecular target: T1, Protein cereblon/Tyrosine-protein kinase BTK (Homo sapiens, UniProt Q06187+Q96SW2); assay: PROTAC activity at BTK/CRBN protein protein interaction in human Ramos cell assessed as degradation of BTK incubated for 17 hrs measured by Western blot analysis; type: cell-based
How it was run: (§1)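 Ramos or JeKo-1 cells (2 × 10^6 per well) were exposed for 17 h to 3000–0.15 nM PROTAC in 3-fold steps. Cells were lysed and analysed by western blot, with BTK normalised to β-actin. DC50 and Dmax come from the dose-response; DC50 is the mean ± SD of two independent experiments.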
Target sequence in this assay (Q06187 whole entry): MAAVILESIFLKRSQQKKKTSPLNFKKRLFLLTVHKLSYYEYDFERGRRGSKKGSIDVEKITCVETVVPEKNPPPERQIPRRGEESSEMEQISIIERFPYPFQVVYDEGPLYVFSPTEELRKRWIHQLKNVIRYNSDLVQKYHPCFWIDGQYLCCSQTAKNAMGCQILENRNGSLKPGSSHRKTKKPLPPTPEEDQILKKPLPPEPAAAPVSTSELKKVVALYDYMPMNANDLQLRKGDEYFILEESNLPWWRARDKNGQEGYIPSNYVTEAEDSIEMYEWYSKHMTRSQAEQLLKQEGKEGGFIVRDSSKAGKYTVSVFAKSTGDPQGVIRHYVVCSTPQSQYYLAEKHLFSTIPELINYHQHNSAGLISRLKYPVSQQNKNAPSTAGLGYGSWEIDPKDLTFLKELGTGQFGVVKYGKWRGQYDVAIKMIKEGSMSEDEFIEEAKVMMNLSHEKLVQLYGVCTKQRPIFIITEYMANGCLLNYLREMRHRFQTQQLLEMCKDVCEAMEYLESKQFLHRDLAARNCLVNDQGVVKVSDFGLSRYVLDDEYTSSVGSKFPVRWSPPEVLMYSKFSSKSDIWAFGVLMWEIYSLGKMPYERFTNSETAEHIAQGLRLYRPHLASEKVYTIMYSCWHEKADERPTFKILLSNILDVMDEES
Target sequence in this assay (Q96SW2 whole entry): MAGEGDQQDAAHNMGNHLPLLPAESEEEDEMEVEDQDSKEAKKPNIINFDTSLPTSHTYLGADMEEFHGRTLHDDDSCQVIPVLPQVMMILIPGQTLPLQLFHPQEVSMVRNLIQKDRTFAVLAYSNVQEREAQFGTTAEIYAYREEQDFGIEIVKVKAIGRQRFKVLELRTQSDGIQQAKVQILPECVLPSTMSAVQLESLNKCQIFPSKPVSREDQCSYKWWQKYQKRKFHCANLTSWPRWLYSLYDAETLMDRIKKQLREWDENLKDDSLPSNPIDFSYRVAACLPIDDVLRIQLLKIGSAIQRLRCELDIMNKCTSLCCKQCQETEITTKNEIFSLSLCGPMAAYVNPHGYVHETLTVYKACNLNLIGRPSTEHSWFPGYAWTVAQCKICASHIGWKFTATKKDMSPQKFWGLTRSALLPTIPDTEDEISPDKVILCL

[2] = molecular target: T1, Protein cereblon/Tyrosine-protein kinase BTK; assay: PROTAC activity at BTK/CRBN protein protein interaction in human JeKo-1 cell assessed as degradation of BTK incubated for 17 hrs measured by Western blot analysis relative to control; type: cell-based; how it was run: as §1
Target sequence in this assay (Q06187 2-659 limits assumed): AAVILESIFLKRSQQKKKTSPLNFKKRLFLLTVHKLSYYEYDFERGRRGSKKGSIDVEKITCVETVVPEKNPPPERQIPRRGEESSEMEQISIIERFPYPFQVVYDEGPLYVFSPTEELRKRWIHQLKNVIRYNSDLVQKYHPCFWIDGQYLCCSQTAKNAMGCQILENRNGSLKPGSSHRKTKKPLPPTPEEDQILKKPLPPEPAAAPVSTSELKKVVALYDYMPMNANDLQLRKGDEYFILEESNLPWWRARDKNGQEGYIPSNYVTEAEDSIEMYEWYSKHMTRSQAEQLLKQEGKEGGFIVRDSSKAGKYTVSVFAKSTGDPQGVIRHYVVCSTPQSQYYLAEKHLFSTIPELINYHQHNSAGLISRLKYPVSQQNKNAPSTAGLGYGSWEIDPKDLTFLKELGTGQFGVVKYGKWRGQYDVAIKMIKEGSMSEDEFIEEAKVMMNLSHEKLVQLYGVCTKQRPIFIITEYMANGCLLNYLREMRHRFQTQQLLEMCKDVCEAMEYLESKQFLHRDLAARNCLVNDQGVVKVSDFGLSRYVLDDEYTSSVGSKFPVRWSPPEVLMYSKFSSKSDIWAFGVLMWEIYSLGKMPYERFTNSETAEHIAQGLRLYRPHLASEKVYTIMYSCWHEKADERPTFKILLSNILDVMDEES
Target sequence in this assay (Q96SW2 whole entry partner): as the sequence (Q96SW2 whole entry) above

[3] = molecular target: T1, Protein cereblon/Tyrosine-protein kinase BTK; assay: PROTAC activity at BTK/CRBN protein protein interaction in human JeKo-1 cell assessed as degradation of BTK incubated for 17 hrs measured by Western blot analysis; type: cell-based; how it was run: as §1
Target sequence in this assay (Q06187 whole entry): as the sequence (Q06187 whole entry) above
Target sequence in this assay (Q96SW2 whole entry): as the sequence (Q96SW2 whole entry) above

[4] = molecular target: T1, Protein cereblon/Tyrosine-protein kinase BTK; assay: PROTAC activity at BTK/CRBN protein protein interaction in human Ramos cell assessed as degradation of BTK incubated for 17 hrs measured by Western blot analysis relative to control; type: cell-based; how it was run: as §1
Target sequence in this assay (Q06187 2-659 limits assumed): as the sequence (Q06187 2-659 limits assumed) above
Target sequence in this assay (Q96SW2 whole entry partner): as the sequence (Q96SW2 whole entry) above

[5] = molecular target: Zinc finger protein Aiolos (Homo sapiens) (UniProt Q9UKT9); assay: Degradation of IKZF3 in human TMD8 cells by measuring protein level at 111 nM for 6 hrs using label free proteomic analysis; type: cell-based
How it was run: (§2)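 TMD8 cells (2 × 10^6) given 111 nM or DMSO for 6 h in duplicate. Lysed in 5% SDS/50 mM TEAB pH 8.5. 200 μg protein reduced (10 mM DTT, 55 °C, 30 min), alkylated (50 mM iodoacetamide), S-Trap processed, then LC-MS/MS. Label-free matched-peptide quantitation against DMSO, human UniProt; Benjamini–Hochberg-corrected p-values.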

TMD8 = assay: Cytotoxicity against human TMD8 cells incubated for 48 hrs by celltitre glo 2.0 assay; type: functional, cell-based; settings: TMD8, 48 h
[6] = molecular target: T2, Zinc finger protein 280D (Homo sapiens) (UniProt Q6N043); assay: Degradation of […] in human TMD8 cells by measuring protein level at 111 nM for 6 hrs using label free proteomic analysis; type: cell-based; how it was run: as §2
T2 sequence (whole entry): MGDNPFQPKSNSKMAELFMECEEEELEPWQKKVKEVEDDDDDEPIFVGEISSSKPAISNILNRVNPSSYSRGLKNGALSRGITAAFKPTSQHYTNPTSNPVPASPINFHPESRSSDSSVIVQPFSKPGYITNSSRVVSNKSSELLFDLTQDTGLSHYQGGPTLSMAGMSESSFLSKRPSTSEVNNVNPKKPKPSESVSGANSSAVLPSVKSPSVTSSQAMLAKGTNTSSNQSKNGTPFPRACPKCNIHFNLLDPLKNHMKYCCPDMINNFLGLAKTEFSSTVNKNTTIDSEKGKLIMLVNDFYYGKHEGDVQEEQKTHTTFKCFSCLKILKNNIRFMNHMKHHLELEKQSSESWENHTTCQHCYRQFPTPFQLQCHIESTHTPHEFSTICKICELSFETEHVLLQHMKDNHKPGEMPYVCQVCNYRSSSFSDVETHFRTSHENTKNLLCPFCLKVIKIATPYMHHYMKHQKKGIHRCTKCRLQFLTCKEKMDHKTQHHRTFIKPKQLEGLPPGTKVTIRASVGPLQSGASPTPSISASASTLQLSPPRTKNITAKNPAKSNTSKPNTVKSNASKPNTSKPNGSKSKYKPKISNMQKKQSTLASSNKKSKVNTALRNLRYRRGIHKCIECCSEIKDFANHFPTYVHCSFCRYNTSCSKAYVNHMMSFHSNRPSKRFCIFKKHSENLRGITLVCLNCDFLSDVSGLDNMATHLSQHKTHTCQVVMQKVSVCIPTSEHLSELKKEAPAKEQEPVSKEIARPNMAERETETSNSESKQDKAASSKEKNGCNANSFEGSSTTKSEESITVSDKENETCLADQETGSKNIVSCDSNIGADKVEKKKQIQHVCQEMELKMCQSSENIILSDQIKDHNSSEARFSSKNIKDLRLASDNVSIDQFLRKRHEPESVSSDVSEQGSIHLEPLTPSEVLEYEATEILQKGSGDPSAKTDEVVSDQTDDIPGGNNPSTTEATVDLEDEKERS

[7] = molecular target: Eukaryotic peptide chain release factor GTP-binding subunit ERF3A (Homo sapiens) (UniProt P15170); assay: Degradation of […] in human TMD8 cells by measuring protein level at 111 nM for 6 hrs using label free proteomic analysis; type: cell-based; how it was run: as §2
[8] = molecular target: DNA-binding protein Ikaros (Homo sapiens) (UniProt Q13422); assay: Degradation of IKZF1 in human TMD8 cells by measuring protein level at 111 nM for 6 hrs using label free proteomic analysis; type: cell-based; how it was run: as §2
[9] = molecular target: Tyrosine-protein kinase FRK (Homo sapiens) (UniProt P42685); assay: Degradation of FRK in human TMD8 cells by measuring protein level at 111 nM for 6 hrs using label free proteomic analysis; type: cell-based; how it was run: as §2
[10] = molecular target: Tyrosine-protein kinase CSK (Homo sapiens) (UniProt P41240); assay: Degradation of CSK in human TMD8 cells by measuring protein level at 111 nM for 6 hrs using label free proteomic analysis; type: cell-based; how it was run: as §2
[11] = Cytotoxicity against human MINO cells incubated for 48 hrs by celltitre glo 2.0 assay; type: functional, cell-based
[12] = molecular target: T1, Protein cereblon/Tyrosine-protein kinase BTK; assay: PROTAC activity at Halo-tagged CRBN/NanoLuc fusion tagged BTK transfected in HEK293 cells assessed as degradation of BTK by measuring ternary complex formation using NanoGlo substrate preincubated with proteasome inhibitor MG-132 for 30 mins followed by compound and substrate addition incubated for 2.5 hrs measured by NANOBRET assay relative to 4-((2-((S)-4-(6-((2'-(7,7-Dimethyl-1-oxo-1,3,4,6,7,8-hexahydro-2H-cyclopenta[4,5]pyrrolo[1,2-a]pyrazin-2-yl)-3'-(hydroxymethyl)-1-methyl-6-oxo-1,6-dihydro-[3,4'-bipyridin]-5-yl)amino)pyridin-3-yl)-3-methylpiperazin-1-yl)-2-oxoethyl)amino)-2-(2,6-dioxopiperidin-3-yl)isoindoline-1,3-dione; type: cell-based; design: scale not given: the % may be the effect or the level left
Target sequence in this assay (Q06187 2-659 limits assumed): as the sequence (Q06187 2-659 limits assumed) above
Target sequence in this assay (Q96SW2 whole entry partner): as the sequence (Q96SW2 whole entry) above

[13] = molecular target: T3, Tyrosine-protein kinase BTK (Homo sapiens, UniProt Q06187); assay: Binding affinity to full length BTK (unknown origin) assessed as dissociation constant measured at 37 degree C by TR-FRET assay
[14] = molecular target: T3, Tyrosine-protein kinase BTK; assay: Inhibition of BTK in HEK293 cells using NanoGlo substrate incubated for 2 hrs by NanoBRET assay; type: cell-based
Protein cereblon = Protein cereblon (Homo sapiens, UniProt Q96SW2); assay: Inhibition of CRBN in HEK293 cells using NanoGlo substrate incubated for 2 hrs by NanoBRET assay; type: cell-based
[15] = molecular target: T3, Tyrosine-protein kinase BTK; assay: Potency index, ratio of test compound Kd to GDC-0853 Kd for full length BTK (unknown origin)
MINO = assay: Induction of apoptosis in human MINO cells measured after 48 hrs by Annexin-V/propidium iodide staining based flow cytometric analysis; type: functional, cell-based; settings: dose 0.15-3000 nM
How it was run: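 Cells plated at 2 × 10^6 per well and treated 48 h at 3,000–0.15 nM (3-fold dilutions) or 1% DMSO. Harvested, washed in cold PBS, stained with Annexin V Alexa Fluor 488/propidium iodide, analysed by flow cytometry for % live, apoptotic and necrotic cells. Mean of two independent experiments.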

T3 sequence (Q06187 whole entry): as the sequence (Q06187 whole entry) above
Sequence of Protein cereblon (Q96SW2 whole entry): as the sequence (Q96SW2 whole entry) above
Sequence of Tyrosine-protein kinase FRK (Homo sapiens) (P42685 whole entry): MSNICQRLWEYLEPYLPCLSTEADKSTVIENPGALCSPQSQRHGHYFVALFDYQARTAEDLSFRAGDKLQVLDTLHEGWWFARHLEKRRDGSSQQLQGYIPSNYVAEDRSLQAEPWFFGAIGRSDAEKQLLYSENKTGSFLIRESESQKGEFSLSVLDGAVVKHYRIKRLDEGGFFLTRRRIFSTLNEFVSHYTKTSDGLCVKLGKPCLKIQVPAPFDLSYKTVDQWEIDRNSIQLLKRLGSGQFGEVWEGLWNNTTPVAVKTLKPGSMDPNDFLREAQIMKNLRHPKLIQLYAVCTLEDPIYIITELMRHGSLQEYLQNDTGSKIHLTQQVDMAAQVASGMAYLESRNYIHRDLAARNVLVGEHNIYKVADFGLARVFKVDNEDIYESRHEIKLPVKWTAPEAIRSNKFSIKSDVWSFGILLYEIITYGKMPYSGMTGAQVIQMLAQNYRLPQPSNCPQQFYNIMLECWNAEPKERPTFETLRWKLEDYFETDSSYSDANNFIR
Sequence of Zinc finger protein Aiolos (Homo sapiens) (Q9UKT9 whole entry): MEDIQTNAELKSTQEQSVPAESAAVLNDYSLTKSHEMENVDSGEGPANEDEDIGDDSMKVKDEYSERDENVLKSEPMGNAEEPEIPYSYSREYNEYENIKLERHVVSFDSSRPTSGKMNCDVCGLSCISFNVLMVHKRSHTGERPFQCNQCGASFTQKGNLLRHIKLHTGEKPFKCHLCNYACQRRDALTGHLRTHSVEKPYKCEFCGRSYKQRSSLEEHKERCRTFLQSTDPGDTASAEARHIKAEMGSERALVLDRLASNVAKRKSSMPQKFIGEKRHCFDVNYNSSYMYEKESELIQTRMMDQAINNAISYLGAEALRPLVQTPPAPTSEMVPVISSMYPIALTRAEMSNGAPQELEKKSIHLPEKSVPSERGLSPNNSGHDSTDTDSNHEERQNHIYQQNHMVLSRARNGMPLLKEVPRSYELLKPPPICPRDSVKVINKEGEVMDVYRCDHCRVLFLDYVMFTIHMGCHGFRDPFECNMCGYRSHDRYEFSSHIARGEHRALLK
Sequence of Tyrosine-protein kinase CSK (Homo sapiens) (P41240 2-450 limits assumed): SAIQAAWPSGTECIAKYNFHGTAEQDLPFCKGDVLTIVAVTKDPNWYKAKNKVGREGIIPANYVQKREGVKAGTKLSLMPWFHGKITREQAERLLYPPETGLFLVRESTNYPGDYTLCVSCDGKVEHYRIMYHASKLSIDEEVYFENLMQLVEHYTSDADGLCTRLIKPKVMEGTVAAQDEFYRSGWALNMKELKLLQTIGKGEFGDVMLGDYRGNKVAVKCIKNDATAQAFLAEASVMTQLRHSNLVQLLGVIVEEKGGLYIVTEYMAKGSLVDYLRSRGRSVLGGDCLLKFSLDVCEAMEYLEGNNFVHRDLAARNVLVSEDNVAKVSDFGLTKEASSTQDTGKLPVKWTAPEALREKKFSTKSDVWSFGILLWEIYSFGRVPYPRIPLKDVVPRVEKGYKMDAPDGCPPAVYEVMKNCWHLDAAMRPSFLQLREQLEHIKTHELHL
Sequence of Eukaryotic peptide chain release factor GTP-binding subunit ERF3A (Homo sapiens) (P15170 whole entry): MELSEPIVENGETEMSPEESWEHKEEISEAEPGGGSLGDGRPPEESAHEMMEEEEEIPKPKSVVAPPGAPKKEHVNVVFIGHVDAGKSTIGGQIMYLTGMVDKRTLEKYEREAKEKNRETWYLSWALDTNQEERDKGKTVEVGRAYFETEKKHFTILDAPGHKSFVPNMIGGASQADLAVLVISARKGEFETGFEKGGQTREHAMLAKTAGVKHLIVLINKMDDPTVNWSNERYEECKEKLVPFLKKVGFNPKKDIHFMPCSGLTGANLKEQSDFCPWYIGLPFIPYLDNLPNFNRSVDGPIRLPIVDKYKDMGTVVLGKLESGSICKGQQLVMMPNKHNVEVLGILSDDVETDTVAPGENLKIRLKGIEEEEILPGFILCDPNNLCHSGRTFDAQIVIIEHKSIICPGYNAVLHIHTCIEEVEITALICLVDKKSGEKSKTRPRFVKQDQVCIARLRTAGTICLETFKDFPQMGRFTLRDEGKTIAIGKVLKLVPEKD
Sequence of DNA-binding protein Ikaros (Homo sapiens) (Q13422 whole entry): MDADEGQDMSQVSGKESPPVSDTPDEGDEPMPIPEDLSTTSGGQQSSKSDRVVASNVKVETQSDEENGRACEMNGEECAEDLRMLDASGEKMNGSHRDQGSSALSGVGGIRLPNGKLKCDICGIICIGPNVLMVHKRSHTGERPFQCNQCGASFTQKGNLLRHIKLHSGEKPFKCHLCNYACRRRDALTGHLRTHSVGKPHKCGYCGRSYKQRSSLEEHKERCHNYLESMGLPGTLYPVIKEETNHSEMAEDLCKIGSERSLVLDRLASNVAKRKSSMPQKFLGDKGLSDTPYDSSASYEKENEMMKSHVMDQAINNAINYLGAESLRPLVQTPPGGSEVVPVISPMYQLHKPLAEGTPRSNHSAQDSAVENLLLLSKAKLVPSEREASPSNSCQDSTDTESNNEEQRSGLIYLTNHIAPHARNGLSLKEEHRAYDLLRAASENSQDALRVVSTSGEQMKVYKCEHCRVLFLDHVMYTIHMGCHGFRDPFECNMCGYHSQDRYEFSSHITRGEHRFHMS

SMILES	DC50 [1] [nM]	Emax [2] [%]	DC50 [3] [nM]	Emax [4] [%]	further results
C[C@H]1CN(C(=O)CNc2ccc3c(c2)C(=O)N(C2CCC(=O)NC2=O)C3=O)CCN1c1ccc(Nc2cc(-c3ccnc(N4CCn5c(cc6c5CC(C)(C)C6)C4=O)c3CO)cn(C)c2=O)nc1 (some centres undefined)	0.9	97.6	0.8	97.3	–
C[C@H]1CN(C(=O)CCOCCOCCNc2cccc3c2C(=O)N(C2CCC(=O)NC2=O)C3=O)CCN1c1ccc(Nc2cc(-c3ccnc(N4CCn5c(cc6c5CC(C)(C)C6)C4=O)c3CO)cn(C)c2=O)nc1 (some centres undefined)	1.3	95.1	4.1	96.1	–
C[C@H]1CN(C(=O)CCCNc2cccc3c2C(=O)N(C2CCC(=O)NC2=O)C3=O)CCN1c1ccc(Nc2cc(-c3ccnc(N4CCn5c(cc6c5CC(C)(C)C6)C4=O)c3CO)cn(C)c2=O)nc1 (some centres undefined)	0.9	97.4	1	95.7	–
Cn1cc(-c2ccnc(N3CCn4c(cc5c4CC(C)(C)C5)C3=O)c2CO)cc(Nc2ccc(N3CCN(C(=O)CCCCCCOCCOCC(=O)Nc4cccc5c4C(=O)N(C4CCC(=O)NC4=O)C5=O)CC3)cn2)c1=O (centres undefined)	4	98.8	7.2	98.3	–
Nc1ncnc2c1c(-c1ccc(Oc3ccccc3)cc1)nn2[C@@H]1CCCN(C(=O)c2cn(CCOCCOCCOCCNc3cccc4c3C(=O)N(C3CCC(=O)NC3=O)C4=O)nn2)C1 (some centres undefined)	–	–	–	–	Activity [5]: Active; IC50 (TMD8): 15 nM; Activity [6]: Active; Activity [7]: inactive; Activity [8]: Active; Activity [9]: Active; Activity [10]: Active; IC50 [11]: 10.4 nM
C[C@H]1CN(C(=O)CCCCCCNc2cccc3c2C(=O)N(C2CCC(=O)NC2=O)C3=O)CCN1c1ccc(Nc2cc(-c3ccnc(N4CCn5c(cc6c5CC(C)(C)C6)C4=O)c3CO)cn(C)c2=O)nc1 (some centres undefined)	3.2	97	3.3	95	–
C[C@H]1CN(CCCCCCOCCOCC(=O)Nc2cccc3c2C(=O)N(C2CCC(=O)NC2=O)C3=O)CCN1c1ccc(Nc2cc(-c3ccnc(N4CCn5c(cc6c5CC(C)(C)C6)C4=O)c3CO)cn(C)c2=O)nc1 (some centres undefined)	7	96.9	9.7	95.6	–
C[C@H]1CN(C(=O)c2cccc3c2C(=O)N(C2CCC(=O)NC2=O)C3=O)CCN1c1ccc(Nc2cc(-c3ccnc(N4CCn5c(cc6c5CC(C)(C)C6)C4=O)c3CO)cn(C)c2=O)nc1 (some centres undefined)	> 3000	30	> 3000	30.1	Activity [12]: 0%; Kd [13]: 0.86 nM; IC50 [14]: 320 nM; IC50 (Protein cereblon): 7000 nM; Ratio [15]: 3
C[C@H]1CN(C(=O)CCCCCCCCCCCNc2cccc3c2C(=O)N(C2CCC(=O)NC2=O)C3=O)CCN1c1ccc(Nc2cc(-c3ccnc(N4CCn5c(cc6c5CC(C)(C)C6)C4=O)c3CO)cn(C)c2=O)nc1 (some centres undefined)	113	89.8	348	89	Activity [12]: 75%; Kd [13]: 107 nM; IC50 [14]: 3200 nM; IC50 (Protein cereblon): 5000 nM; Ratio [15]: 300
Nc1ncnc2c1c(-c1ccc(Oc3ccccc3)cc1)nn2C1CCN(CCOCCOCC(=O)Nc2ccc3c(c2)C(=O)N(C2CCC(=O)NC2=O)C3=O)CC1 (centres undefined)	–	–	–	–	IC50 (TMD8): 12 nM; IC50 [11]: 100 nM
C[C@H]1CN(C(=O)CCCCCCOCCOCC(=O)Nc2cccc3c2C(=O)N(C2CCC(=O)NC2=O)C3=O)CCN1c1ccc(Nc2cc(-c3ccnc(N4CCn5c(cc6c5CC(C)(C)C6)C4=O)c3CO)cn(C)c2=O)nc1 (some centres undefined)	6.6	97.7	–	97.1	–
Nc1cccc2c1C(=O)N(C1CCC(=O)NC1=O)C2=O (centres undefined)	–	–	–	–	Activity (MINO): Dose-Dependent Effect
C[C@H]1CN(C(=O)CNc2cccc3c2CN(C2CCC(=O)NC2=O)C3=O)CCN1c1ccc(Nc2cc(-c3ccnc(N4CCn5c(cc6c5CC(C)(C)C6)C4=O)c3CO)cn(C)c2=O)nc1 (some centres undefined)	3.6	89.2	4.6	89.8	–
C[C@H]1CN(C(=O)CCCCCCCCCNc2cccc3c2C(=O)N(C2CCC(=O)NC2=O)C3=O)CCN1c1ccc(Nc2cc(-c3ccnc(N4CCn5c(cc6c5CC(C)(C)C6)C4=O)c3CO)cn(C)c2=O)nc1 (some centres undefined)	31.2	97.1	32.1	94	–
Cn1cc(-c2ccnc(N3CCn4c(cc5c4CC(C)(C)C5)C3=O)c2CO)cc(Nc2ccc(N3CCN(CCCCCCOCCOCC(=O)Nc4cccc5c4C(=O)N(C4CCC(=O)NC4=O)C5=O)CC3)cn2)c1=O (centres undefined)	5.3	97.7	6.8	97.2	–
Cc1c(NC(=O)c2ccc(C(C)(C)C)cc2)cccc1-c1cn(C)c(=O)c(Nc2ccc(C(=O)N3CCN(CCCCCCNC(=O)CNc4cccc5c4C(=O)N(C4CCC(=O)NC4=O)C5=O)CC3)cc2)n1 (centres undefined)	–	–	–	–	IC50 (TMD8): 5.1 nM; IC50 [11]: 10.9 nM
Cn1cc(-c2ccnc(N3CCn4c(cc5c4CC(C)(C)C5)C3=O)c2CO)cc(Nc2ccc(N3CCN(C(=O)CCCCCCNc4cccc5c4C(=O)N(C4CCC(=O)NC4=O)C5=O)CC3)cn2)c1=O (centres undefined)	2	98	3.5	96.9	–
